From ChEMBL document CHEMBL5058577, “EUbOPEN Chemogenomics Library 2 (Multiplex)” (2022)

Test system: Fibroblast
Assay: Multiplex assay against human fibroblast
Assay type: toxicity, cell-based
In short: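 Cells were classed with CellPathfinder machine-learning gating, first as Hoechst high-intensity objects or normal cells, then (normal cells) as healthy, pyknosed or fragmented nuclei, and finally (pyknosed cells) as mitotic or apoptotic. Staining of live cells at seeding used Hoechst33342, BioTracker Green Microtubule Cytoskeleton Dye, MitoTracker Red and Annexin V Alexa Fluor 680, with imaging on a CQ1 microscope at 37°C and 5% CO2 after compound addition. Tubulin, mitochondrial-mass and membrane-permeability phenotypes are per cents of healthy-nucleus cells.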

[1] = 12 h, 1 µM, compound concentration 1 uM, replicate 1
[2] = 12 h, 1 µM, compound concentration 1 uM, replicate 2
[3] = 12 h, 10 µM, compound concentration 10 uM, replicate 1
[4] = 12 h, 10 µM, compound concentration 10 uM, replicate 2
[5] = 24 h, 1 µM, compound concentration 1 uM, replicate 1
[6] = 24 h, 1 µM, compound concentration 1 uM, replicate 2
[7] = 24 h, 10 µM, compound concentration 10 uM, replicate 1
[8] = 24 h, 10 µM, compound concentration 10 uM, replicate 2
[9] = 48 h, 1 µM, compound concentration 1 uM, replicate 1
[10] = 48 h, 1 µM, compound concentration 1 uM, replicate 2
[11] = 48 h, 10 µM, compound concentration 10 uM, replicate 1
[12] = 48 h, 10 µM, compound concentration 10 uM, replicate 2

## S=C(NCCCc1c[nH]cn1)NCCCN(Cc1ccc(Cl)c(Cl)c1)c1ccc(Br)cn1
[1]
  Population Apoptotic (%): 40%
  Population Fragmented Nuclei (%): 13%
  Population Healthy Nuclei (%): 71%
  Population Hoechst High Intensity Objects (%): 5%
  Population Membrane Permeable-Phenotype (%): 1%
  Population Mitochondria Different-Phenotype (%): 5%
  Population Mitotic Cells (%): 60%
  Population Normal (%): 94%
  Population Pyknosed Nuclei (%): 14%
  Population Tubulin-Different-Phenotype (%): 26%
  Total Cell Count: 142
[2]
  Population Apoptotic (%): 31%
  Population Fragmented Nuclei (%): 30%
  Population Healthy Nuclei (%): 50%
  Population Hoechst High Intensity Objects (%): 4%
  Population Membrane Permeable-Phenotype (%): 5%
  Population Mitochondria Different-Phenotype (%): 6%
  Population Mitotic Cells (%): 68%
  Population Normal (%): 95%
  Population Pyknosed Nuclei (%): 18%
  Population Tubulin-Different-Phenotype (%): 37%
  Total Cell Count: 181
[3]
  Population Apoptotic (%): 47%
  Population Fragmented Nuclei (%): 27%
  Population Healthy Nuclei (%): 56%
  Population Hoechst High Intensity Objects (%): 3%
  Population Membrane Permeable-Phenotype (%): 0%
  Population Mitochondria Different-Phenotype (%): 15%
  Population Mitotic Cells (%): 52%
  Population Normal (%): 96%
  Population Pyknosed Nuclei (%): 16%
  Population Tubulin-Different-Phenotype (%): 89%
  Total Cell Count: 220
[4]
  Population Apoptotic (%): 52%
  Population Fragmented Nuclei (%): 34%
  Population Healthy Nuclei (%): 53%
  Population Hoechst High Intensity Objects (%): 5%
  Population Mitochondria Different-Phenotype (%): 10%
  Population Mitotic Cells (%): 47%
  Population Normal (%): 94%
  Population Pyknosed Nuclei (%): 12%
  Total Cell Count: 279
[5]
  Population Apoptotic (%): 69%
  Population Fragmented Nuclei (%): 15%
  Population Healthy Nuclei (%): 74%
  Population Hoechst High Intensity Objects (%): 4%
  Population Membrane Permeable-Phenotype (%): 2%
  Population Mitochondria Different-Phenotype (%): 2%
  Population Mitotic Cells (%): 30%
  Population Normal (%): 95%
  Population Pyknosed Nuclei (%): 9%
  Population Tubulin-Different-Phenotype (%): 28%
  Total Cell Count: 137
[6]
  Population Apoptotic (%): 23%
  Population Fragmented Nuclei (%): 30%
  Population Healthy Nuclei (%): 57%
  Population Hoechst High Intensity Objects (%): 1%
  Population Mitochondria Different-Phenotype (%): 6%
  Population Mitotic Cells (%): 76%
  Population Normal (%): 98%
  Population Pyknosed Nuclei (%): 11%
  Population Tubulin-Different-Phenotype (%): 42%
  Total Cell Count: 183
[7]
  Population Apoptotic (%): 66%
  Population Fragmented Nuclei (%): 22%
  Population Healthy Nuclei (%): 61%
  Population Hoechst High Intensity Objects (%): 1%
  Population Membrane Permeable-Phenotype (%): 0%
  Population Mitochondria Different-Phenotype (%): 19%
  Population Mitotic Cells (%): 33%
  Population Normal (%): 98%
  Population Pyknosed Nuclei (%): 15%
  Population Tubulin-Different-Phenotype (%): 93%
  Total Cell Count: 214
[8]
  Population Apoptotic (%): 61%
  Population Fragmented Nuclei (%): 27%
  Population Healthy Nuclei (%): 59%
  Population Hoechst High Intensity Objects (%): 4%
  Population Membrane Permeable-Phenotype (%): 2%
  Population Mitochondria Different-Phenotype (%): 7%
  Population Mitotic Cells (%): 38%
  Population Normal (%): 95%
  Population Pyknosed Nuclei (%): 13%
  Population Tubulin-Different-Phenotype (%): 95%
  Total Cell Count: 248
[9]
  Population Apoptotic (%): 75%
  Population Fragmented Nuclei (%): 27%
  Population Healthy Nuclei (%): 67%
  Population Hoechst High Intensity Objects (%): 3%
  Population Membrane Permeable-Phenotype (%): 0%
  Population Mitochondria Different-Phenotype (%): 0%
  Population Mitotic Cells (%): 25%
  Population Normal (%): 96%
  Population Pyknosed Nuclei (%): 5%
  Population Tubulin-Different-Phenotype (%): 24%
  Total Cell Count: 156
[10]
  Population Apoptotic (%): 35%
  Population Fragmented Nuclei (%): 30%
  Population Healthy Nuclei (%): 59%
  Population Hoechst High Intensity Objects (%): 4%
  Population Membrane Permeable-Phenotype (%): 5%
  Population Mitochondria Different-Phenotype (%): 3%
  Population Mitotic Cells (%): 64%
  Population Normal (%): 95%
  Population Pyknosed Nuclei (%): 10%
  Population Tubulin-Different-Phenotype (%): 36%
  Total Cell Count: 178
[11]
  Population Apoptotic (%): 62%
  Population Fragmented Nuclei (%): 27%
  Population Healthy Nuclei (%): 59%
  Population Hoechst High Intensity Objects (%): 6%
  Population Membrane Permeable-Phenotype (%): 0%
  Population Mitochondria Different-Phenotype (%): 7%
  Population Mitotic Cells (%): 37%
  Population Normal (%): 93%
  Population Pyknosed Nuclei (%): 12%
  Population Tubulin-Different-Phenotype (%): 91%
  Total Cell Count: 230
[12]
  Population Apoptotic (%): 63%
  Population Fragmented Nuclei (%): 31%
  Population Healthy Nuclei (%): 60%
  Population Hoechst High Intensity Objects (%): 5%
  Population Mitochondria Different-Phenotype (%): 1%
  Population Mitotic Cells (%): 36%
  Population Normal (%): 94%
  Population Pyknosed Nuclei (%): 7%
  Population Tubulin-Different-Phenotype (%): 86%
  Total Cell Count: 293
